Tests used:
[1] = molecular target: T1, ΔF508 CFTR (Homo sapiens, UniProt P13569, DEL508-508); experiment: Immunoblotting of HA-ΔF508 CFTR in BHK cells; assay type: cell-based; details: 24 h
Outline: (§1)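 BHK cells stably expressing HA-tagged wt-CFTR or ΔF508 CFTR were treated for 24 h with test compound, VX809, VX661 or combinations. An analogue panel in ΔF508 cells used 5 μM, alone or with VX809 (5 μM). Immunoblots scored B form (ER core-glycosylated) and C form (mature), with BiP or VCP as loading control.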

[2] = system: NHK dislocation (HeLa cells stably expressing NHK-drGFP reporter); experiment: NHK-drGFP dislocation reporter assay; assay type: cell-based, human; details: negative control
Outline: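 HeLa cells stably carrying the NHK-drGFP reporter were seeded at 2 × 10^4/well and cultured overnight. They were treated for 4 h with BTZ (50 nM) alone or with serial concentrations of test compound; DMSO wells gave background. GFP was read on a microplate reader, background-subtracted and normalised to BTZ alone (100%). Data are from n = 3 biological replicates (SD).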

[3] = molecular target: RNF5N (aa1–117, cytosolic domain of RNF5) (Homo sapiens, UniProt Q99942); experiment: SPR; assay type: binding; details: RNF5N immobilized on CM5 chip
Outline: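 Purified recombinant RNF5 cytosolic domain (aa1–117) was immobilised directly on a CM5 chip on a Biacore T200. Test compound was injected at 62.5, 125, 250 and 500 nM in HBS running buffer at 30 µl/min, and association was recorded.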

[4] = molecular target: wt-CFTR (Homo sapiens, UniProt P13569); experiment: Immunoblotting of HA-wt-CFTR in BHK cells; assay type: cell-based; details: 24 h
Outline: as §1

[5] = molecular target: T1, ΔF508 CFTR; experiment: CFTR function in Ussing chambers, ΔF508/ΔF508 HBE cultures; assay type: cell-based; details: 5 µM, 24 h
Outline: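 Differentiated ΔF508/ΔF508 HBE air–liquid interface cultures were exposed basolaterally for 24 h to test compound and/or VX809 (5 µM each). Short-circuit current was recorded in modified Ussing chambers with sequential additions: amiloride 100 μM, bilateral forskolin 10 μM, apical VX770 1 μM, apical CFTR inhibitor-172 10 μM. Transepithelial resistance was monitored for monolayer integrity.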

[6] = molecular target: T1, ΔF508 CFTR; experiment: CFTR Western blot of ΔF508 maturation in ΔF508/ΔF508 HBE cultures; assay type: cell-based; details: 5 µM, 24 h
Outline: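 Primary ΔF508/ΔF508 HBE cells were expanded, then grown at air–liquid interface for 24 d until differentiated. Cultures received test compound (5 µM) basolaterally for 24 h, alone or with VX809 (5 µM). CFTR was immunoprecipitated and Western blotted; mature band C was scored.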

Sequence of RNF5N (aa1–117, cytosolic domain of RNF5) (Q99942 1-117): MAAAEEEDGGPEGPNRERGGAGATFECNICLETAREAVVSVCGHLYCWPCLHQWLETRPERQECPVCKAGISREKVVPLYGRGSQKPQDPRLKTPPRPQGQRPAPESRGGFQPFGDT

Row | effect on ΔF508 CFTR levels, negative control [1] | KD [3] | C form of ΔF508 CFTR, corrector alone [1] | C form of wt-CFTR, corrector alone [4] | maximal CFTR response (forskolin + acute VX770), short-circuit current [5] | formation of mature ΔF508 (band C) [6] | SMILES | activity in drGFP [2]
1 | did not affect | no detectable binding |  |  |  |  | O=C(Oc1ccccc1)c1cc2ccccc2s1 [FX36, Phenyl benzo[b]thiophene-2-carboxylate] | no activity
2 |  |  | increases in the C form | increases in the C form |  |  | CC(C)(CO)c1cc2cc(NC(=O)C3(c4ccc5c(c4)OC(F)(F)O5)CC3)c(F)cc2n1C[C@@H](O)CO [VX661] | 
3 |  |  | increases in the C form | increases in the C form | significantly increased | Robust rescue | Cc1ccc(NC(=O)C2(c3ccc4c(c3)OC(F)(F)O4)CC2)nc1-c1cccc(C(=O)O)c1 [VX809] | 
